Laboratory results published in ChEMBL document CHEMBL3271988, “Nitrogen analogues of 1,4-benzoquinones. Activities against the ascitic sarcoma 180 of mice” (J Med Chem, 1978).
Calls of active or inactive are those of the source. The calls are words filed in the database; no cut-off is given here.

How the values were obtained:
[1] = Acute toxicity in single ip dosed Swiss mouse assessed as death up to 5 days; assay type: organism-based; conditions: in vivo
How it was run: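 Male Swiss mice given one ip dose. LD50 taken as the single dose killing 50% of animals within 5 days.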

Sarcoma-180 [2] = test: Antitumor activity against mouse Sarcoma 180 cells allografted in Swiss mouse assessed as survival at 60 mg/kg, ip three doses were given at 24 hrs interval starting 24 hrs after allograft injection measured after 5 days; assay type: functional, organism-based; parameters: dose 60 mg/kg
How it was run: (§1)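 Swiss mice were injected ip with 10^6 ascitic sarcoma 180 cells. Three daily ip doses followed, the first 24 h after cell injection. The read-out was the number of mice surviving at 5 days, out of 6 treated.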

[3] = Half life of the compound in water at pH 7 at 25 degC by spectrophotometry; assay type: physicochemical
How it was run: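 Compound dissolved in absolute ethanol, then diluted into 0.01 M Tris buffer brought to pH 7 with HCl, 25 °C. Absorbance at λmax followed over hours or days; log absorbance vs time fitted by least squares, rate constant and half-time taken from the slope.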

[4] = Redox potential of the compound in alcohol-water solution; conditions: buffer
Sarcoma-180 [5] = test: Antitumor activity against mouse Sarcoma 180 cells allografted in Swiss mouse assessed as survival time at 60 mg/kg, ip three doses were given at 24 hrs interval starting 24 hrs after allograft injection relative to control; assay type: functional; conditions: route intraperitoneal
How it was run: (§2)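 Swiss mice inoculated ip with 10^6 ascitic sarcoma 180 cells. Compound given ip daily ×3 at 24-h intervals, starting 24 h after inoculation. Controls received isotonic saline on the same schedule; 6 mice per group. Mice alive at 60 days counted as 60 days in mean survival (±SD).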

Sarcoma-180 [6] = test: Antitumor activity against mouse Sarcoma 180 cells allografted in Swiss mouse assessed as cure at 60 mg/kg, ip three doses were given at 24 hrs interval starting 24 hrs after allograft injection measured after 60 days; assay type: functional, organism-based; parameters: dose 60 mg/kg
How it was run: (§3)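 Swiss mice given 10^6 ascitic sarcoma 180 cells ip. Starting 24 h later, three ip doses were given 24 h apart. Controls got isotonic salt solution on the same schedule. A cure was a mouse alive with no evidence of cancer cells 60 days after cell injection, reported per 6 mice.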

Sarcoma-180 [7] = test: Antitumor activity against mouse Sarcoma 180 cells allografted in Swiss mouse at 60 mg/kg, ip three doses were given at 24 hrs interval starting 24 hrs after allograft injection relative to control; assay type: functional; conditions: route intraperitoneal
How it was run: (§4)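 Swiss mice received 10^6 ascitic sarcoma 180 cells ip, then three ip doses 24 h apart starting at 24 h. Controls got isotonic salt solution on the same schedule. T/C% is mean survival time of treated over controls (6 mice per group).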

Sarcoma-180 [8] = test: Antitumor activity against mouse Sarcoma 180 cells allografted in Swiss mouse assessed as weight gain at 60 mg/kg, ip three doses were given at 24 hrs interval starting 24 hrs after allograft injection measured after 3 days relative to control; assay type: functional; conditions: route intraperitoneal
How it was run: (§5)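 Ascitic sarcoma 180 model in Swiss mice: 10^6 cells ip, then three ip doses at 24-h intervals beginning 24 h later. Mice were weighed 1 day after cell injection and again 3 days later (24 h after the third dose). Percent weight gain of treated mice was compared with saline-treated controls on the same schedule.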

Sarcoma-180 [9] = test: Antitumor activity against mouse Sarcoma 180 cells allografted in Swiss mouse assessed as survival at 20 mg/kg, ip three doses were given at 24 hrs interval starting 24 hrs after allograft injection measured after 5 days; assay type: functional, organism-based; parameters: dose 20 mg/kg; how it was run: as §1
Sarcoma-180 [10] = test: Antitumor activity against mouse Sarcoma 180 cells allografted in Swiss mouse assessed as weight gain at 20 mg/kg, ip three doses were given at 24 hrs interval starting 24 hrs after allograft injection measured after 3 days relative to control; assay type: functional; conditions: route intraperitoneal; how it was run: as §5
Sarcoma-180 [11] = test: Antitumor activity against mouse Sarcoma 180 cells allografted in Swiss mouse assessed as survival time at 20 mg/kg, ip three doses were given at 24 hrs interval starting 24 hrs after allograft injection relative to control; assay type: functional; conditions: route intraperitoneal; how it was run: as §2
Sarcoma-180 [12] = test: Antitumor activity against mouse Sarcoma 180 cells allografted in Swiss mouse assessed as cure at 20 mg/kg, ip three doses were given at 24 hrs interval starting 24 hrs after allograft injection measured after 60 days; assay type: functional, organism-based; parameters: dose 20 mg/kg; how it was run: as §3
Sarcoma-180 [13] = test: Antitumor activity against mouse Sarcoma 180 cells allografted in Swiss mouse at 20 mg/kg, ip three doses were given at 24 hrs interval starting 24 hrs after allograft injection relative to control; assay type: functional; conditions: route intraperitoneal; how it was run: as §4
Sarcoma-180 [14] = test: Antitumor activity against mouse Sarcoma 180 cells allografted in Swiss mouse assessed as weight gain at 6 mg/kg, ip three doses were given at 24 hrs interval starting 24 hrs after allograft injection measured after 3 days relative to control; assay type: functional; conditions: route intraperitoneal; how it was run: as §5
Sarcoma-180 [15] = test: Antitumor activity against mouse Sarcoma 180 cells allografted in Swiss mouse assessed as survival time at 6 mg/kg, ip three doses were given at 24 hrs interval starting 24 hrs after allograft injection relative to control; assay type: functional; conditions: route intraperitoneal; how it was run: as §2
Sarcoma-180 [16] = test: Antitumor activity against mouse Sarcoma 180 cells allografted in Swiss mouse at 6 mg/kg, ip three doses were given at 24 hrs interval starting 24 hrs after allograft injection relative to control; assay type: functional; conditions: route intraperitoneal; how it was run: as §4
Sarcoma-180 [17] = test: Antitumor activity against mouse Sarcoma 180 cells allografted in Swiss mouse assessed as survival at 6 mg/kg, ip three doses were given at 24 hrs interval starting 24 hrs after allograft injection measured after 5 days; assay type: functional, organism-based; parameters: dose 6 mg/kg; how it was run: as §1
Sarcoma-180 [18] = test: Antitumor activity against mouse Sarcoma 180 cells allografted in Swiss mouse assessed as cure at 6 mg/kg, ip three doses were given at 24 hrs interval starting 24 hrs after allograft injection measured after 60 days; assay type: functional, organism-based; parameters: dose 6 mg/kg; how it was run: as §3
Sarcoma-180 [19] = test: Antitumor activity against mouse Sarcoma 180 cells allografted in Swiss mouse assessed as survival time at 15 mg/kg, ip three doses were given at 24 hrs interval starting 24 hrs after allograft injection relative to control; assay type: functional; conditions: route intraperitoneal; how it was run: as §2
Sarcoma-180 [20] = test: Antitumor activity against mouse Sarcoma 180 cells allografted in Swiss mouse assessed as survival at 15 mg/kg, ip three doses were given at 24 hrs interval starting 24 hrs after allograft injection measured after 5 days; assay type: functional, organism-based; parameters: dose 15 mg/kg; how it was run: as §1
Sarcoma-180 [21] = test: Antitumor activity against mouse Sarcoma 180 cells allografted in Swiss mouse at 15 mg/kg, ip three doses were given at 24 hrs interval starting 24 hrs after allograft injection relative to control; assay type: functional; conditions: route intraperitoneal; how it was run: as §4
Sarcoma-180 [22] = test: Antitumor activity against mouse Sarcoma 180 cells allografted in Swiss mouse assessed as weight gain at 15 mg/kg, ip three doses were given at 24 hrs interval starting 24 hrs after allograft injection measured after 3 days relative to control; assay type: functional; conditions: route intraperitoneal; how it was run: as §5
Sarcoma-180 [23] = test: Antitumor activity against mouse Sarcoma 180 cells allografted in Swiss mouse assessed as survival time at 70 mg/kg, ip three doses were given at 24 hrs interval starting 24 hrs after allograft injection relative to control; assay type: functional; conditions: route intraperitoneal; how it was run: as §2
Sarcoma-180 [24] = test: Antitumor activity against mouse Sarcoma 180 cells allografted in Swiss mouse assessed as cure at 70 mg/kg, ip three doses were given at 24 hrs interval starting 24 hrs after allograft injection measured after 60 days; assay type: functional, organism-based; parameters: dose 70 mg/kg; how it was run: as §3
Sarcoma-180 [25] = test: Antitumor activity against mouse Sarcoma 180 cells allografted in Swiss mouse assessed as weight gain at 70 mg/kg, ip three doses were given at 24 hrs interval starting 24 hrs after allograft injection measured after 3 days relative to control; assay type: functional; conditions: route intraperitoneal; how it was run: as §5
Sarcoma-180 [26] = test: Antitumor activity against mouse Sarcoma 180 cells allografted in Swiss mouse at 70 mg/kg, ip three doses were given at 24 hrs interval starting 24 hrs after allograft injection relative to control; assay type: functional; conditions: route intraperitoneal
How it was run: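 Swiss mice given 10^6 ascitic sarcoma 180 cells ip; three ip doses at 24-h intervals starting 24 h later; controls received isotonic salt solution on the same schedule. […] Cures = alive without cancer cells at 60 days.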

Sarcoma-180 [27] = test: Antitumor activity against mouse Sarcoma 180 cells allografted in Swiss mouse assessed as survival at 70 mg/kg, ip three doses were given at 24 hrs interval starting 24 hrs after allograft injection measured after 5 days; assay type: functional, organism-based; parameters: dose 70 mg/kg; how it was run: as §1
Sarcoma-180 [28] = test: Antitumor activity against mouse Sarcoma 180 cells allografted in Swiss mouse at 150 mg/kg, ip three doses were given at 24 hrs interval starting 24 hrs after allograft injection relative to control; assay type: functional; conditions: route intraperitoneal; how it was run: as §4
Sarcoma-180 [29] = test: Antitumor activity against mouse Sarcoma 180 cells allografted in Swiss mouse assessed as survival at 150 mg/kg, ip three doses were given at 24 hrs interval starting 24 hrs after allograft injection measured after 5 days; assay type: functional, organism-based; parameters: dose 150 mg/kg; how it was run: as §1
Sarcoma-180 [30] = test: Antitumor activity against mouse Sarcoma 180 cells allografted in Swiss mouse assessed as weight gain at 150 mg/kg, ip three doses were given at 24 hrs interval starting 24 hrs after allograft injection measured after 3 days relative to control; assay type: functional; conditions: route intraperitoneal; how it was run: as §5
Sarcoma-180 [31] = test: Antitumor activity against mouse Sarcoma 180 cells allografted in Swiss mouse assessed as survival time at 150 mg/kg, ip three doses were given at 24 hrs interval starting 24 hrs after allograft injection relative to control; assay type: functional; conditions: route intraperitoneal; how it was run: as §2
Sarcoma-180 [32] = test: Antitumor activity against mouse Sarcoma 180 cells allografted in Swiss mouse assessed as cure at 150 mg/kg, ip three doses were given at 24 hrs interval starting 24 hrs after allograft injection measured after 60 days; assay type: functional, organism-based; parameters: dose 150 mg/kg; how it was run: as §3

COC1=C/C(=N\O)C=CC1=O
LD50 at 120 h [1]: 120 mg/kg | Activity (Sarcoma-180 [2]): Active | half-life [3]: 12.4 days | Redox potential [4]: 0.521 V | Survival (Sarcoma-180 [5]): 18.5 days | Activity (Sarcoma-180 [6]): inactive | T/C (Sarcoma-180 [7]): 173% | Activity (Sarcoma-180 [8]): 1.9%

CC(=O)Oc1ccc(N=C2C=CC(=O)C=C2)cc1
LD50 at 120 h [1]: 90 mg/kg | Activity (Sarcoma-180 [9]): Active | Activity (Sarcoma-180 [10]): -1.5% | Redox potential [4]: 0.633 V | Survival (Sarcoma-180 [11]): 19.2 days | Activity (Sarcoma-180 [12]): inactive | T/C (Sarcoma-180 [13]): 130%

CC1=C/C(=N\c2ccc(N(C)C)cc2)C=CC1=O
Activity (Sarcoma-180 [14]): -0.6% | Survival (Sarcoma-180 [15]): 18 days | LD50 at 120 h [1]: 27 mg/kg | half-life [3]: 83.8 days | T/C (Sarcoma-180 [16]): 127% | Redox potential [4]: 0.604 V | Activity (Sarcoma-180 [17]): Active | Activity (Sarcoma-180 [18]): inactive

O=C1C=CC(=Nc2ccc([O-])cc2)C=C1.[Na+]
LD50 at 120 h [1]: 50 mg/kg | Survival (Sarcoma-180 [19]): 32.8 days | Activity (Sarcoma-180 [20]): Active | T/C (Sarcoma-180 [21]): 214% | Activity (Sarcoma-180 [22]): -2.2%

O=C1C=C/C(=N/O)C=C1Cl
LD50 at 120 h [1]: 240 mg/kg | Survival (Sarcoma-180 [23]): 12.2 days | half-life [3]: 13.1 days | Activity (Sarcoma-180 [24]): inactive | Activity (Sarcoma-180 [25]): 13.4% | Redox potential [4]: 0.516 V | T/C (Sarcoma-180 [26]): 130% | Activity (Sarcoma-180 [27]): Active

O=C1C=C/C(=N/O)C(Br)=C1
T/C (Sarcoma-180 [28]): 158% | LD50 at 120 h [1]: 1090 mg/kg | Activity (Sarcoma-180 [29]): Active | Redox potential [4]: 0.532 V | Activity (Sarcoma-180 [30]): 6.4% | Survival (Sarcoma-180 [31]): 18.2 days | Activity (Sarcoma-180 [32]): inactive

CN(C)c1ccc(/N=C2/C=CC(=O)C(Cl)=C2)cc1
LD50 at 120 h [1]: 100 mg/kg | half-life [3]: 19.9 days | Activity (Sarcoma-180 [9]): Active | Activity (Sarcoma-180 [10]): 9% | Redox potential [4]: 0.658 V | Survival (Sarcoma-180 [11]): 33.3 days | Activity (Sarcoma-180 [12]): inactive | T/C (Sarcoma-180 [13]): 256%
